From ChEMBL document CHEMBL1799999, “N-benzoylated phenoxazines and phenothiazines: synthesis, antiproliferative activity, and inhibition of tubulin polymerization” (J Med Chem, 2011)
Calls of active or inactive are those of the source. No cut-off for these calls is given here.

What was measured:
NCI-H460 = assay: Antiproliferative activity against human NCI-H460 cells after 48 hrs by alamar blue assay; type: functional, cell-based; conditions: NCI-H460, 48 h
Outline: (§1)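 Cells seeded in growth medium and grown 24 h at 37 °C/5% CO2. 10 mM DMSO stocks diluted in half-log steps into medium, final DMSO 0.316%. After 45 h of compound exposure, AlamarBlue (resazurin) added for a further 3 h, giving 48 h total. Fluorescence read at 590 nm against untreated and cell-free blanks. At least two replicates; IC50 by nonlinear regression.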

K562 [1] = assay: Antiproliferative activity against human K562 cells after 48 hrs by hemocytometric analysis; type: functional, cell-based; conditions: K562, 48 h
Outline: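 K562 cells in RPMI 1640 with 10% FBS at 37 °C/5% CO2, plated at 2 × 10^5 cells/mL. Compounds in DMSO/methanol 1:1, final vehicle 0.5%. Cells counted in a Neubauer hemocytometer after 48 h and expressed as % of untreated control. Triplicate wells, three experiments; IC50 by nonlinear regression.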

SK-OV-3 = assay: Antiproliferative activity against human SKOV3 cells after 48 hrs by alamar blue assay; type: functional, cell-based; conditions: SK-OV-3, 48 h; outline: as §1
BT-549 = assay: Antiproliferative activity against human BT549 cells after 48 hrs by alamar blue assay; type: functional, cell-based; conditions: BT-549, 48 h; outline: as §1
SW480 = assay: Antiproliferative activity against human SW480 cells after 48 hrs by alamar blue assay; type: functional, cell-based; conditions: SW480, 48 h; outline: as §1
DLD-1 = assay: Antiproliferative activity against human DLD1 cells after 48 hrs by alamar blue assay; type: functional, cell-based; conditions: DLD-1, 48 h; outline: as §1
SK-N-SH = assay: Antiproliferative activity against human SK-N-SH cells after 72 hrs by sulforhodamine staining method; type: functional
Outline: (§2)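 Panel of 83 solid-tumour lines plus resting PBMC, run by the DTP NCI sulforhodamine B staining protocol. Compound exposure 72 h, concentrations from 0.0001 to 10 μM. GI50 taken per line; z-scores computed relative to the panel mean GI50.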

MG-63 = assay: Antiproliferative activity against human MG63 cells after 72 hrs by sulforhodamine staining method; type: functional; conditions: MG-63, 72 h; outline: as §2
SK-N-AS = assay: Antiproliferative activity against human SK-N-AS cells after 72 hrs by sulforhodamine staining method; type: functional; outline: as §2
5637 = assay: Antiproliferative activity against human 5637 cells after 72 hrs by sulforhodamine staining method; type: functional; conditions: Homo sapiens, 5637, 72 h; outline: as §2
RD = assay: Antiproliferative activity against human RD cells after 72 hrs by sulforhodamine staining method; type: functional; outline: as §2
SK-MEL-28 = assay: Antiproliferative activity against human SK-MEL-28 cells after 72 hrs by sulforhodamine staining method; type: functional; conditions: SK-MEL-28, 72 h; outline: as §2
HT-1080 = assay: Antiproliferative activity against human HT1080 cells after 72 hrs by sulforhodamine staining method; type: functional; conditions: HT-1080, 72 h; outline: as §2
A-375 = assay: Antiproliferative activity against human A375 cells after 72 hrs by sulforhodamine staining method; type: functional; conditions: A-375, 72 h; outline: as §2
MIA PaCa-2 = assay: Antiproliferative activity against human MIAPaCa2 cells after 72 hrs by sulforhodamine staining method; type: functional; conditions: MIA PaCa-2, 72 h; outline: as §2
HT-29 = assay: Antiproliferative activity against human HT-29 cells after 72 hrs by sulforhodamine staining method; type: functional; conditions: HT-29, 72 h; outline: as §2
COLO 205 [2] = assay: Antiproliferative activity against human COLO205 cells after 72 hrs by sulforhodamine staining method; type: functional; conditions: COLO 205, 72 h; outline: as §2
BXPC-3 = assay: Antiproliferative activity against human BxPC3 cells after 72 hrs by sulforhodamine staining method; type: functional; conditions: BXPC-3, 72 h; outline: as §2
[3] = Antiproliferative activity against human MDA-MB-436 cells after 72 hrs by sulforhodamine staining method; type: functional; conditions: MDA-MB-436, 72 h; outline: as §2
[4] = Antiproliferative activity against human MT3 cells after 72 hrs by sulforhodamine staining method; type: functional; conditions: MT-3, 72 h; outline: as §2
IGROV-1 = assay: Antiproliferative activity against human IGROV1 cells after 72 hrs by sulforhodamine staining method; type: functional; conditions: IGROV-1, 72 h; outline: as §2
COLO-678 = assay: Antiproliferative activity against human COLO-678 cells after 72 hrs by sulforhodamine staining method; type: functional; conditions: COLO-678, 72 h; outline: as §2
[5] = Antiproliferative activity against human resting PBMC after 72 hrs by sulforhodamine staining method; type: cell-based; outline: as §2
ASPC1 = assay: Antiproliferative activity against human AsPC1 cells after 72 hrs by sulforhodamine staining method; type: functional; conditions: ASPC1, 72 h; outline: as §2
Tubulin = Tubulin (Sus scrofa, UniProt P02554+P02550); assay: Inhibition of pig tubulin polymerization determined after 45 mins at 37 degC by turbidimetric analysis; type: protein assay
Outline: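 Microtubule protein (80–90% tubulin with MAPs) from porcine brain, isolated by two cold/warm cycles. Buffer: 20 mM PIPES pH 6.8, 80 mM NaCl, 0.5 mM MgCl2, 1 mM EGTA, 1 mM DTT. Protein at 1.2 mg/mL (about 10 μM tubulin) with 0.6 mM GTP, 1% DMSO, 37 °C.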

K562 [6] = assay: Cell cycle arrest in human K562 cells assessed as accumulation at G2/M phase at 0.003 to. 1 ug/ml after 24 hrs by flow cytometric analysis; type: functional, cell-based
Outline: (§3)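 K562 cells (2 × 10^5/mL) exposed to graded concentrations for 24 h at 37 °C; vehicle DMSO/MeOH 1:1. Washed in PBS, fixed in ice-cold 70% ethanol, stained 30 min with propidium iodide 0.02 mg/mL plus RNase 0.2 mg/mL. DNA content read by flow cytometry with 488 nm excitation; G2/M fraction scored.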

K562 [7] = assay: Cell cycle arrest in human K562 cells assessed as accumulation at G2/M phase at 30 nM after 24 hrs by flow cytometric analysis; type: functional, cell-based; outline: as §3
cells = conditions: Homo sapiens, 451Lu, 48 h
COLO 205 [8] = assay: Antiproliferative activity against human COLO205 cells after 48 hrs by alamar blue assay; type: functional, cell-based; conditions: COLO 205, 48 h; outline: as §1
Potorous tridactylus = assay: Inhibition of tubulin polymerization in Potorous tridactylus Ptk2 cells assessed as destruction of microtubule network at 5 uM after 1 hr by immunofluorescence assay
Outline: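 PtK2 cells exposed 1 h to 5 μM compound in RPMI medium with 2% DMSO; solvent-only controls. Microtubules labelled with Cy3-anti-tubulin antibody and examined by immunofluorescence microscopy.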

SMILES	IC50 (NCI-H460) [µM]	IC50 (K562 [1]) [µM]	IC50 (SK-OV-3) [µM]	IC50 (BT-549) [µM]	IC50 (SW480) [µM]	IC50 (DLD-1) [µM]	GI50 at 72 h [5] [µM]	GI50 (ASPC1) [µM]	IC50 (Tubulin) [µM]	Activity (K562 [6])	IC50 (cells) [µM]	IC50 (COLO 205 [8]) [µM]	other results
COc1ccc(C(=O)N2c3ccccc3Oc3cc(C#N)ccc32)cc1O	0.04	0.011	0.024	0.016	0.029	0.016	> 10	> 10	0.52	Active	0.006		GI50 (SK-N-SH): 0.0018 µM; GI50 (MG-63): 0.0018 µM; GI50 (SK-N-AS): 0.0018 µM; GI50 5637: 0.0019 µM; GI50 (RD): 0.002 µM; GI50 (SK-MEL-28): 0.002 µM; GI50 (HT-1080): 0.0026 µM; GI50 (A-375): 0.0027 µM; GI50 (MIA PaCa-2): 8.41 µM; GI50 (HT-29): 5.6 µM; GI50 (COLO 205 [2]): 4.26 µM; GI50 (BXPC-3): 2.25 µM; GI50 [3]: 1.13 µM; GI50 [4]: 0.0951 µM; GI50 (IGROV-1): 0.0633 µM; GI50 (COLO-678): 0.0623 µM; Activity (K562 [7]): Active
COc1ccc(C(=O)N2c3ccccc3Oc3ccc(Cl)cc32)cc1O	0.39	0.08	0.17	0.32	0.24	0.23	> 10	> 10	0.73		0.027	2.68	inhibition (Potorous tridactylus): Active
CC(=O)O[C@H]1C(=O)[C@@]2(C)[C@H]([C@H](OC(=O)c3ccccc3)[C@]3(O)C[C@H](OC(=O)[C@H](O)[C@@H](NC(=O)c4ccccc4)c4ccccc4)C(C)=C1C3(C)C)[C@]1(OC(C)=O)CO[C@@H]1C[C@@H]2O [PACLITAXEL]	0.004		0.006	0.006	0.011	0.05						0.005	
COc1ccc(CC(=O)N2c3ccccc3Oc3ccccc32)cc1		4.81							> 10				
COc1cc(C(=O)N2c3ccccc3[S+]([O-])c3ccc(Cl)cc32)cc(OC)c1OC (stereo not given)		35							> 10				
N#Cc1ccc2c(c1)Oc1ccccc1N2		> 10							> 10				
COc1ccc(C(=O)N2c3ccccc3Oc3cc(C#N)ccc32)cc1	0.015	0.014	0.006	0.008	0.008	0.009	> 10	> 10	0.73	Active	0.002	0.006	Activity (K562 [7]): Active
COc1cc2c(c(OC)c1OC)-c1ccc(OC)c(=O)cc1[C@@H](NC(C)=O)CC2 [COLCHICINE]	0.027		0.029	0.023	0.03	0.089				Active	0.017	0.021	inhibition (Potorous tridactylus): Active
COc1cc(C(=O)N2c3ccccc3S(=O)(=O)c3ccccc32)cc(OC)c1OC		2.6							2.46				
COc1ccc(C(=O)N2c3ccccc3Oc3ccc(Cl)cc32)cc1	0.68	0.14	0.35	0.33	0.53	0.54			0.57		0.09	0.43	
